Tests used:
[1] = molecular target: T1, human kidney-type glutaminase (hKGA124-669) (Homo sapiens, UniProt O94925); experiment: in vitro GLS assay with L-[3H]-glutamine as substrate; type: biochemical; details: for GLS inhibitory potency in words: comparison with compounds 8 and 3a
T1 sequence (O94925 124-669): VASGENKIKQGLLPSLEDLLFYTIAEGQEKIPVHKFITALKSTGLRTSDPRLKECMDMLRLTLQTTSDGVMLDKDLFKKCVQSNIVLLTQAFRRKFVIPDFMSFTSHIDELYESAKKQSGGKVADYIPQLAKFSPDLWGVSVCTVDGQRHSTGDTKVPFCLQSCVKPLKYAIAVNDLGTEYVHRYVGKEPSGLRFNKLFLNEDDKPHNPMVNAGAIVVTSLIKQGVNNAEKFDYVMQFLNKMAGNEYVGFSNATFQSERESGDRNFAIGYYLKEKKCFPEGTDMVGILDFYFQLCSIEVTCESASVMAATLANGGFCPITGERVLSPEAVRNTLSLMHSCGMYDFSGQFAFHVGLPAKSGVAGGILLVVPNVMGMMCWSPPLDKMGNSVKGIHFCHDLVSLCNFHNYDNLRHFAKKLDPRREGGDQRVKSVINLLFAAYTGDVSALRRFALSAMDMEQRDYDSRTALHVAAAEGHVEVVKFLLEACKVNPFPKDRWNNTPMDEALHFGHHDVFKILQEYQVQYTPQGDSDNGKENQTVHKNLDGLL

[2] = type: physicochemical; details: final concentrations of 1-10 μM
[3] = Aqueous solubility by the shake flask method; type: physicochemical; details: PBS buffer, 37 °C, pH 7.4, aqueous buffer, thermodynamic from solid
Summary of the method: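 Test compound added to PBS (pH 7.4) at 5 mg/mL and shaken at 1000 rpm for 24 h at 37 °C to reach saturation. The solution was then passed through a 0.45 μm PTFE filter and the filtrate diluted. Concentration was quantified by UHPLC–Orbitrap MS on a C18 column (35 °C) with a 0.1% formic acid water/acetonitrile gradient, against a 5-10000 nM calibration curve.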

GLS = details: read-out: GLS inhibition IC50; literature value; cited from earlier work

GLS inhibitory potency in words [1] | Compound | further results
substantially weaker potency | Nc1nnc(CCSc2ccc(NC(=O)Cc3ccccc3)nn2)s1 [Compound 18, N-(6-(2-(5-Amino-1,3,4-thiadiazol-2-yl)ethylthio)pyridazin-3-yl)-2-phenylacetamide] | 
 | O=C(Cc1ccccc1)Nc1nnc(CCSc2nnc(NC(=O)Cc3ccccc3)s2)s1 [Compound 3a, 2-Phenyl-N-(5-(2-(5-(2-phenylacetamido)-1,3,4-thiadiazol-2-yl)ethylthio)-1,3,4-thiadiazol-2-yl)acetamide] | behaviour on addition of stock solution to cell culture media [2]: precipitation
comparable | O=C(Cc1ccccc1)Nc1ccc(CCSc2nnc(NC(=O)Cc3ccccc3)s2)nn1 [Compound 25, 2-Phenyl-N-(6-(2-(5-(2-phenylacetamido)-1,3,4-thiadiazol-2-ylthio)ethyl)pyridazin-3-yl)acetamide] | solubility at 24 h [3]: < 1 µM
comparable | Nc1nnc(SCCc2ccc(NC(=O)Cc3ccccc3)nn2)s1 [Compound 24, N-(6-(2-(5-Amino-1,3,4-thiadiazol-2-ylthio)ethyl)pyridazin-3-yl)-2-phenylacetamide] | 
substantially weaker potency | O=C(Cc1ccccc1)Nc1ccc(SCCc2nnc(NC(=O)Cc3ccccc3)s2)nn1 [Compound 19, 2-Phenyl-N-(6-(2-(5-(2-phenylacetamido)-1,3,4-thiadiazol-2-yl)ethylthio)pyridazin-3-yl)acetamide] | 
negligible activity | O=C(Cc1ccccc1)Nc1nnc(CSCc2nnc(NC(=O)Cc3ccccc3)s2)s1 [Compound 2b, N,N’-(5,5’-Thiobis(methylene)bis(1,3,4-thiadiazole-5,2-diyl))bis(2-phenylacetamide), reference compound] | GLS inhibitory activity ([1]; at concentrations up to 100 μM): no inhibitory activity; IC50 (GLS): > 20 µM
